For orientation: Km means the substrate concentration at which the rate is half of its maximum. By efflux ratio is commonly meant a quotient of directional permeabilities that is used to spot active efflux.

We go through 5 molecules from publication PMC2913304 (Pharmaceutical research, 2008).

Series [1] has as its system SKPT cells. In words: Effect of potential inhibitors on apical uptake of carnosine. Type of series: in vitro ADME, rat. Conditions: 15-min uptake, apical pH 6.0; for reduction of apical uptake of carnosine: inhibitor 1 and 2 mM. Put shortly: (§1)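 Measured 15-min uptake at 37°C of [3H]substrate (with [14C]mannitol correction) from the apical or basolateral side, co-incubated with or without test compounds (PEPT2 and PHT1 substrates, unlabelled substrate, a cephalosporin). Apical buffer was pH 6.0 and basolateral pH 7.4. Test compounds were 1 mM for basolateral uptake. Results were compared with control by ANOVA and Dunnett's test. n=3–6.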

The test system of series [2] is SKPT cells. In words: Effect of potential inhibitors on basolateral uptake of carnosine. Type of series: in vitro ADME, rat. Conditions: inhibitor 1 mM; 15-min uptake, basolateral pH 7.4. Put shortly:
as §1

The test system of series [3] is SKPT cells. Conditions: cited from earlier work.
Series [4] deals with T1, PEPT2 (Rattus norvegicus, UniProt Q63424).
T1 sequence (Q63424 1-729): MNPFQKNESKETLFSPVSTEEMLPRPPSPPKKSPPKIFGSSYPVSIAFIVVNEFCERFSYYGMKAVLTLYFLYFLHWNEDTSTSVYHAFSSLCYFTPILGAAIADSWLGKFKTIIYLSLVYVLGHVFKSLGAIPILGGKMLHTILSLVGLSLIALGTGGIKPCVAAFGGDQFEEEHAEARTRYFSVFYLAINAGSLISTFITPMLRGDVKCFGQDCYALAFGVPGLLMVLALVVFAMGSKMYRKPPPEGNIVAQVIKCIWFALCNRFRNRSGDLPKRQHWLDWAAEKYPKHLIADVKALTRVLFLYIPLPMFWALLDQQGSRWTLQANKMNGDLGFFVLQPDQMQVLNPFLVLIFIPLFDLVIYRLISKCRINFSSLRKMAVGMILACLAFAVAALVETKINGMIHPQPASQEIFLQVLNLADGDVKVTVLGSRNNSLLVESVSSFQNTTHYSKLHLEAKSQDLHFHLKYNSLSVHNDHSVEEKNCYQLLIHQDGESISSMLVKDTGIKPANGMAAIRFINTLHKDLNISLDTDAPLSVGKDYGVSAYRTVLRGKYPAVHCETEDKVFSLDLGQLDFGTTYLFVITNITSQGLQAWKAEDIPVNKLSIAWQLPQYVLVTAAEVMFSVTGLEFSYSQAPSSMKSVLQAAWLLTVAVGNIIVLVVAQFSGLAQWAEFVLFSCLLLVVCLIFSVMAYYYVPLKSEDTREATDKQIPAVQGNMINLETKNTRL
Conditions: read-out: Km, PEPT2-mediated uptake; rat neonatal astrocytes; cited from earlier work.

Series [5] deals with SKPT cells. In words: Carnosine intracellular accumulation. It counts as in vitro ADME, rat. The essentials:
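Rat kidney proximal tubule cells (SV40-transformed) grown on collagen-coated filter inserts and used 4 days after seeding, with no antibiotics for the final 24 h and monolayer resistance checked. Cells were preincubated 10 min at 37°C with apical pH 6.0 and basolateral pH 7.4 buffer. 10 µM [3H]substrate plus [14C]mannitol was added to one side, 37°C timed incubations. Cells washed with ice-cold buffer, solubilised (NaOH/SDS), counted. Values normalised to protein and mannitol-corrected. Concentration ratio used intracellular volume from 3-O-methyl-D-glucose uptake (1–10 mM, 300 min, phloridzin). n=3–5.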

The subject of series [6] is SKPT cells. Briefly: Proton. Type of series: in vitro ADME, rat. Conditions: 15-min uptake, 10 µM, donor pH 5.5 to 7.4, basolateral pH 7.4. Put shortly: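 The donor-side pH was varied from 5.5 to 7.4 while the opposite side was held at pH 7.4 (apical uptake) or pH 6.0 (basolateral uptake). Uptake of 10 µM [3H]substrate was measured over 15 min at 37°C. Values were compared with pH 7.4 by ANOVA and Dunnett's test. n=3–6.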

Series [7] has as its system SKPT cells. Briefly: Efflux studies after 2 hr apical preloading of SKPT monolayers. It counts as in vitro ADME, rat. The essentials:
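Monolayers loaded apically with 10 µM [3H]substrate and [14C]mannitol for 2 h at 37°C, then washed four times with ice-cold buffer. Substrate-free buffer was added to both sides (apical pH 6.0, basolateral pH 7.4) at 37°C. Apical (100 µl) and basolateral (300 µl) samples were taken at set times and replaced. Radioactivity is expressed as percent of cell content after loading. n=3–5.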

The target in series [8] is T1, PEPT2. Briefly: Concentration-dependent apical uptake of carnosine. It counts as in vitro ADME. Conditions: 1–500 µM carnosine, 15-min uptake, pH 6.0.
Series [9] has as its target T1, PEPT2. Conditions: read-out: Km, PEPT2-mediated uptake; rat choroid plexus whole tissue; cited from earlier work.
Series [10] relates to rat choroid plexus primary cell cultures. Conditions: cited from earlier work.
Series [11] has as its system SKPT cells. In words: Cellular compartment model: influx and efflux clearances of carnosine. Type of series: in vitro ADME, rat. Put shortly:
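A three-compartment (apical, cellular, basolateral) mass-balance model gave influx and efflux clearances (µl/min/mg protein). Transepithelial clearances came from 10 µM donor flux experiments. Each influx clearance equals the transcellular clearance divided by the steady-state fraction effluxed to the opposite compartment. These fractions came from efflux studies after 2 h apical loading.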

The next series concerns basolateral transporter. In words: Concentration-dependent basolateral uptake of carnosine. Type of series: in vitro ADME, rat.
Series [12] can be described thus: pKa and fractional ionization of carnosine. Type of series: physicochemical.
A short description of series [13]: Carnosine transepithelial transport across SKPT cell monolayers. It counts as in vitro ADME, rat. Conditions: rat, basolateral-to-apical transcellular flux relative to apical-to-basolateral flux, 10 µM carnosine. Put shortly:
(§2)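 Filter-grown SKPT monolayers with apical pH 6.0 (MES/Tris) and basolateral pH 7.4 (HEPES/Tris) buffers at 37°C. 10 µM [3H]substrate with [14C]mannitol was placed in the apical or basolateral donor side. Receiver aliquots were taken over time for scintillation counting. Paracellular flux was corrected with mannitol, and clearances were obtained from flux relative to the 10 µM donor concentration. n=3–5.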

For series [14], the system named is SKPT cells. The series is described as above. Type of series: in vitro ADME, rat. Conditions: 10 µM in donor compartment, slope of transport vs time. The essentials: as §2
In series [15] the test system is SKPT cells. In words: Substrate stability studies in SKPT compartments. Type of series: in vitro ADME, rat. Put shortly: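 10 µM [3H]substrate applied apically or basolaterally (apical pH 6.0, basolateral pH 7.4) for 5–300 min at 37°C. Donor and receiver media were collected. Cells were washed, sonicated in water, extracted with an equal volume of acetonitrile, and centrifuged at 14,000 g for 10 min at 4°C. Reversed-phase C18 HPLC used isocratic 0.1 M NaH2PO4/0.075% heptafluorobutyric acid at 1 ml/min. Stability was taken from recovery and histidine appearance. n=3.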

Substrate in series [16]: NCCC(=O)N[C@@H](Cc1cnc[nH]1)C(=O)O
In words: Concentration-dependent apical uptake of carnosine. Type of series: in vitro ADME, rat. Conditions: other: 1–500 µM carnosine, 15-min uptake, pH 6.0, 37.0 °C.

Setting [17] is: at 60 min, after 2 hr apical preloading with 10 µM.
The mark [18] stands for this setting: single exponential fit of efflux-time profile.

Like-named read-outs stand apart in the source and are kept apart here. Non-standard residues stand in square brackets, D forms with d. Residues, ends and D or L forms follow the SMILES beside them. Sar = CNCC(=O)O Bounds are passed on as bounds.

On to `CN(CC(=O)O)C(=O)CN` [GlySar, glycylsarcosine] (H-Gly-[Sar]-OH), for which the “reduction of apical uptake of carnosine” value with SKPT cells [1] is on record as 90%. Moreover, in the series with SKPT cells [2], the “reduction of basolateral uptake of carnosine” value is recorded as 90–99%. In addition, the “apical uptake relative to basolateral uptake” value in the series on SKPT cells [3] (ref 37) is “about 5 ×”. Also, in the series with SKPT cells [3] (ref 38), the “apical uptake relative to basolateral uptake” value is listed as “about 3.5 ×” and the “apical-to-basolateral transepithelial flux higher than reverse flux” value is listed as 28%.
With `NCCC(=O)N[C@@H](Cc1cnc[nH]1)C(=O)O` [carnosine, β-alanyl-L-histidine], at PEPT2 [4], the Km was 43 µM. Further, in the series with SKPT cells [5] (10 µM carnosine), the “time over which uptake was linear, apical surface” value amounted to 60 min and the “time over which uptake was linear, basolateral surface” value is on record as 30 min. In addition, the “basolateral uptake plateau value” in the series on SKPT cells [5] (10 µM carnosine introduced from basolateral compartment) is reported as 15 pmol/mg protein. Also, in the series with SKPT cells [5] (10 µM carnosine, at 180–300 min), the “apical uptake plateau value” was “approximately 220 pmol/mg protein”. In the series on SKPT cells [5] (10 µM extracellular), the “intracellular to extracellular concentration ratio, basolateral introduction” value was 0.8. For the same molecule, the “intracellular to extracellular concentration ratio, apical introduction” value with SKPT cells [5] (10 µM extracellular, intracellular volume 2.0 µl/mg protein) worked out at 11. Also, the “pH of maximal apical uptake” value with SKPT cells [6] stood at 6.5. For the same molecule, in the series on SKPT cells [7] (SKPT cells), the “cell-to-apical efflux relative to cell-to-basolateral efflux” value was “about 10 times”. In the series with SKPT cells [7] (setting [17]), the “carnosine effluxed from cell to apical compartment” value is on record as “about 40%” and the “carnosine effluxed from cell to basolateral compartment” value is “about 4%”. In the series on SKPT cells [7] (single exponential fit), the “fefflux.A (fraction effluxed to apical compartment at steady state)” value came out at 0.66 and the “fefflux.B (fraction effluxed to basolateral compartment at steady state)” value was 0.047. In the series on SKPT cells [7] (setting [18]), the “carnosine effluxed from cellular to apical compartment at steady state” value amounted to 66% and the “carnosine effluxed to basolateral compartment at steady state” value is listed as 4.7%. The “Vmax, apical membrane uptake” value on PEPT2 [8] stood at 659±27 pmol/mg/15min. Besides, the Michaelis constant (Km) at PEPT2 [9] was 39 µM. For the same molecule, the “reduction of apical uptake of carnosine” value with SKPT cells [1] was 96%. In addition, in series [10], the “apical efflux relative to basolateral efflux” value is given as “about 4 times” and the “intracellular to extracellular concentration ratio” value is “approximately 135”. Further, in the series with SKPT cells [11], the CLBC/CLCA ratio is given as 0.8, the CLBC/CLCB ratio was found to be 32 and the CLCB/CLAC ratio amounted to 0.004. In the series on basolateral transporter (1–500 µM carnosine, 15-min uptake, pH 7.4), the “Vmax, basolateral membrane uptake” value stood at 27.4±1.3 pmol/mg/15min. Moreover, in the series with basolateral transporter (Km comparison), the “lower affinity of basolateral transporter compared to apical transporter” value was determined as 2 fold. Besides, in the series with basolateral transporter (Vmax comparison), the “lower capacity of basolateral transporter compared to apical transporter” value is 24 fold. Besides, the “reduction of basolateral uptake of carnosine” value in the series on SKPT cells [2] is listed as 90–99%. In series [12] (pH 5.5), the “ionized (NH3+) at pH 5.5” value was found to be 95%. Moreover, the “ionized (NH3+) at pH 6.5” value in series [12] (pH 6.5) was determined as 65%. The “ionized (NH3+) at pH 7.4” value in series [12] (pH 7.4) was 15–20%. Besides, in series [13], the efflux ratio at 10 µM was roughly 2. For the same molecule, in the series on SKPT cells [14], the A-to-B transepithelial rate is on record as 1.99 pmol/min/mg protein and the B-to-A transepithelial rate was 3.74 pmol/min/mg protein. In addition, the “stability in donor compartment” value in the series on SKPT cells [15] (apical or basolateral donor side, up to 300 min of incubation) was “remained intact”. In addition, the “intact in intracellular compartment at 60 min” value with SKPT cells [15] (intracellular compartment, 60 min) was “about 87%”. Moreover, the “intact in intracellular compartment at 300 min” value in the series on SKPT cells [15] (intracellular compartment, 300 min) came out at 81%. Moreover, in the series with SKPT cells [15] (intracellular compartment, first 15 min of incubation), the “intact in intracellular compartment, first 15 min” value is listed as greater than 94%.
For `CC1=C(C(=O)O)N2C(=O)[C@@H](NC(=O)[C@H](N)c3ccc(O)cc3)[C@H]2SC1` [cefadroxil], the “reduction of basolateral uptake of carnosine” value in the series with SKPT cells [2] was 90–99%.
As for `N[C@@H](Cc1c[nH]cn1)C(=O)O` [histidine, L-histidine], the “effect on apical uptake of carnosine” value with SKPT cells [1] (inhibitor 1, 2 and 5 mM) was “unaffected”. For the same molecule, the “effect on basolateral uptake of carnosine” value in the series on SKPT cells [2] was “unaffected”.

B1: PEPT2 (Rattus norvegicus) (protein)
chain: MNPFQKNESKETLFSPVSTEEMLPRPPSPPKKSPPKIFGSSYPVSIAFIVVNEFCERFSYYGMKAVLTLYFLYFLHWNEDTSTSVYHAFSSLCYFTPILGAAIADSWLGKFKTIIYLSLVYVLGHVFKSLGAIPILGGKMLHTILSLVGLSLIALGTGGIKPCVAAFGGDQFEEEHAEARTRYFSVFYLAINAGSLISTFITPMLRGDVKCFGQDCYALAFGVPGLLMVLALVVFAMGSKMYRKPPPEGNIVAQVIKCIWFALCNRFRNRSGDLPKRQHWLDWAAEKYPKHLIADVKALTRVLFLYIPLPMFWALLDQQGSRWTLQANKMNGDLGFFVLQPDQMQVLNPFLVLIFIPLFDLVIYRLISKCRINFSSLRKMAVGMILACLAFAVAALVETKINGMIHPQPASQEIFLQVLNLADGDVKVTVLGSRNNSLLVESVSSFQNTTHYSKLHLEAKSQDLHFHLKYNSLSVHNDHSVEEKNCYQLLIHQDGESISSMLVKDTGIKPANGMAAIRFINTLHKDLNISLDTDAPLSVGKDYGVSAYRTVLRGKYPAVHCETEDKVFSLDLGQLDFGTTYLFVITNITSQGLQAWKAEDIPVNKLSIAWQLPQYVLVTAAEVMFSVTGLEFSYSQAPSSMKSVLQAAWLLTVAVGNIIVLVVAQFSGLAQWAEFVLFSCLLLVVCLIFSVMAYYYVPLKSEDTREATDKQIPAVQGNMINLETKNTRL
With B1, the Km in series [16] is 49 ± 8 µM.
